How the values were obtained:
Format in all cases: protein-complex assay
[1] = molecular target: T1, Integrin alpha-IIb/beta-3 (Homo sapiens, UniProt P05106+P08514); test: Binding affinity for soluble GPIIb/IIIa captured on fibrinogen coated microtiter plate
Outline: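 Solid-phase ELISA measuring binding of soluble GPIIbIIIa to fibrinogen coated on a microtiter plate. Values are the average of at least 3 determinations.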

[2] = molecular target: T1, Integrin alpha-IIb/beta-3; test: Binding affinity for soluble GPIIb/IIIa captured on fibrinogen coated microtiter plate; 3:1 mixture enriched in the faster eluting diastereoisomer
Outline: (§1)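 Solid-phase ELISA measuring binding of soluble GPIIbIIIa to plate-coated fibrinogen. Tested as a diastereoisomer-enriched mixture, single determination (n = 1).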

[3] = molecular target: T1, Integrin alpha-IIb/beta-3; test: Binding affinity for soluble GPIIb/IIIa captured on fibrinogen coated microtiter plate; 1:3 mixture enriched in the slower eluting diastereoisomer; outline: as §1

T1 sequence (P05106 27-788 limits assumed): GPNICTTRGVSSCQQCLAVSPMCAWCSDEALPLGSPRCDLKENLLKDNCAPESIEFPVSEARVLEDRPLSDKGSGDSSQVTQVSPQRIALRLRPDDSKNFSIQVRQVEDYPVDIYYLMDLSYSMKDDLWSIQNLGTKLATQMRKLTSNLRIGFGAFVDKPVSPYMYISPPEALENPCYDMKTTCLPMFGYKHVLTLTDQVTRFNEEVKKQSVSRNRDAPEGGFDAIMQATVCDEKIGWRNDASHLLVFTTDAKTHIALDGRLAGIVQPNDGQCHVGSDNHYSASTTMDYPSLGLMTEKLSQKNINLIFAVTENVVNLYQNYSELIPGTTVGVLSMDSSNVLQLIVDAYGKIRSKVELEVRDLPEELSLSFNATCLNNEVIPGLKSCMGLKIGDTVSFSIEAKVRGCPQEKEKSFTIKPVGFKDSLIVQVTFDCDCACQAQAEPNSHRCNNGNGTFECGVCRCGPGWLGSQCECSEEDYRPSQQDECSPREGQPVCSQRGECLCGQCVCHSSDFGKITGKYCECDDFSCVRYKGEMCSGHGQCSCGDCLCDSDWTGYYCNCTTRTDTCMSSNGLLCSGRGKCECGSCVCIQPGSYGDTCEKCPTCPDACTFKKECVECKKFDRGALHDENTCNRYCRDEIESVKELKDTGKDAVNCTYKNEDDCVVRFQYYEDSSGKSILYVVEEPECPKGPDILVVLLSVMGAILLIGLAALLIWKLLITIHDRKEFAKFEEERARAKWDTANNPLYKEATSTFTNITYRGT
T1 sequence (P08514 32-887 limits assumed): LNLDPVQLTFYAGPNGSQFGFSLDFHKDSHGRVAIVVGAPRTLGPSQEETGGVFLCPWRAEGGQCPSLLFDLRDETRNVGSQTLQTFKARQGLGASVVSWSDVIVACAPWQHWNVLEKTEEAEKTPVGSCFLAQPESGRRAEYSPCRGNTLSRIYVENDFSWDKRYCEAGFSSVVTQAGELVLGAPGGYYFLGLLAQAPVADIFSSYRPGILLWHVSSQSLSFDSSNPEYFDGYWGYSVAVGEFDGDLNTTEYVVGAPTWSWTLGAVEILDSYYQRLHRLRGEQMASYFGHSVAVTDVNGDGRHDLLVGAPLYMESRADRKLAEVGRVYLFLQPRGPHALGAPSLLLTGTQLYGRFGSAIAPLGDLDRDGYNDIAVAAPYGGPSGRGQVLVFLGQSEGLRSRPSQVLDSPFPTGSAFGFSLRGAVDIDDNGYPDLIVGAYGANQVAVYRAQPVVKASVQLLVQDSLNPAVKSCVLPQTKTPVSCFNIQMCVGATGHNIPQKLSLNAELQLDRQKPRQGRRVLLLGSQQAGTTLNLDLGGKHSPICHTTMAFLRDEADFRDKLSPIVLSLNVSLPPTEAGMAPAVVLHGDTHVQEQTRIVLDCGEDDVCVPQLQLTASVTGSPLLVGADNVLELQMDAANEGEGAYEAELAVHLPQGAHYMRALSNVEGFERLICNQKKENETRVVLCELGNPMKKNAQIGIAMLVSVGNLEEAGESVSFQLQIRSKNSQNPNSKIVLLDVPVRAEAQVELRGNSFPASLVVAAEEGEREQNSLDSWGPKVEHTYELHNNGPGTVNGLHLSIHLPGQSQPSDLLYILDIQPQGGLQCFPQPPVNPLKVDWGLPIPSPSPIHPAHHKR
T1 sequence (P08514 891-1039 limits assumed): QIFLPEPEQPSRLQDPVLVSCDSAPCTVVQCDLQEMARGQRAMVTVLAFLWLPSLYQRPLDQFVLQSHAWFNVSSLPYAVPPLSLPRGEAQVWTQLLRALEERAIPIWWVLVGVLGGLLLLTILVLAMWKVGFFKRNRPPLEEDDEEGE

| SMILES | IC50 [1] [nM] | IC50 [2] [nM] | IC50 [3] [nM] |
| --- | --- | --- | --- |
| CN1C(=O)CN(CCC(=O)O)C(=O)c2cc(C#Cc3ccc(C(=N)N)cc3)ccc21 | 11 | – | – |
| C[C@@H](CC(=O)O)N1CC(=O)N(C)c2c(Cl)cc(C#Cc3ccc(C(=N)N)cc3)cc2C1=O | 7 | – | – |
| C[C@H](CC(=O)O)N1CC(=O)N(C)c2ccc(C#Cc3ccc(C(=N)N)cc3)cc2C1=O | 60 | – | – |
| C[C@@H](CC(=O)O)N1CC(=O)N(C(C)(C)C)c2ccc(C#Cc3ccc(C(=N)N)cc3)cc2C1=O | – | 3 | 12 |
| C[C@@H](CC(=O)O)N1CC(=O)N(C)c2ccc(C#Cc3ccc(C(=N)N)cc3)cc2C1=O | 5 | – | – |
| C[C@@H](CC(=O)O)N1CC(=O)N(C(C)(C)C)c2c(Cl)cc(C#Cc3ccc(C(=N)N)cc3)cc2C1=O (stereo in doubt; 9) | 2 | – | – |
| C[C@@H](CC(=O)O)N1CC(=O)N(C(C)(C)C)c2c(Cl)cc(C#Cc3ccc(C(=N)N)cc3)cc2C1=O (stereo in doubt; 10) | 140 | – | – |
| C[C@H](CC(=O)O)N1CC(=O)N(C(C)(C)C)c2c(Cl)cc(C#Cc3ccc(C(=N)N)cc3)cc2C1=O (stereo in doubt; 11) | 18 | – | – |
| C[C@H](CC(=O)O)N1CC(=O)N(C(C)(C)C)c2c(Cl)cc(C#Cc3ccc(C(=N)N)cc3)cc2C1=O (stereo in doubt; 12) | 65 | – | – |

— ChEMBL document CHEMBL1129954, “From peptide to non-peptide. 3. Atropisomeric GPIIbIIIa antagonists containing the 3,4-dihydro-1H-1,4-benzodiazepine-2,5-dione nucleus” (J Med Chem, 1997)
